Calls of active or inactive are those of the source. The rule behind the calls is not given here.
Assays:
[1] = system: HepG2; test: Cytotoxicity against human HepG2 cells after 72 hrs by MTT assay; type: functional, cell-based; conditions: HepG2, 72 h
Method in brief: (§1)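 MTT assay. Cells were plated and grown 24 h at 37 °C, 5% CO2, then exposed to compound in medium with 0.1% DMSO for 72 h. MTT (5 mg/mL in PBS) was added for 4 h and absorbance read at 490 nm. IC50 was taken from dose-response curves; at least three independent experiments.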

[2] = system: HCT-116; test: Cytotoxicity against human HCT116 cells after 72 hrs by MTT assay; type: functional, cell-based; conditions: HCT-116, 72 h; method in brief: as §1
[3] = system: L02; test: Cytotoxicity against human LO2 cells after 72 hrs by MTT assay; type: cell-based; conditions: L02, 72 h; method in brief: as §1
[4] = system: HL-60; test: Cytotoxicity against human HL60 cells after 72 hrs by MTT assay; type: functional, cell-based; conditions: HL-60, 72 h; method in brief: as §1
[5] = system: SMMC-7721; test: Cytotoxicity against human SMMC7721 cells after 72 hrs by MTT assay; type: functional, cell-based; conditions: SMMC-7721, 72 h; method in brief: as §1
[6] = Induction of NO release assessed as nitrite formation in PBS at 100 uM up to 300 mins by Griess assay
Method in brief: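 Compound at 100 μM was incubated at 37 °C in PBS, pH 7.4, containing 2% DMSO and 5.0 mM L-cysteine, in acellular or HepG2 cell lysates, and sampled over time. Samples were mixed with Griess reagent at 37 °C for 15 min and read at 540 nm. Nitrite was quantified against a sodium nitrite standard curve, in triplicate.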

[7] = system: HepG2; test: Induction of apoptosis in human HepG2 cells assessed as necrotic cells at 2 uM after 72 hrs by Annexin V-APC/7-AAD staining based flow cytometric method (reference value: 2.44%); type: functional
[8] = system: HepG2; test: Induction of apoptosis in human HepG2 cells assessed as early apoptotic cells at 2 uM after 72 hrs by Annexin V-APC/7-AAD staining based flow cytometric method (reference value: 2.06%); type: functional
[9] = system: HepG2; test: Cell cycle arrest in human HepG2 cells assessed as accumulation at G1 phase at 2 uM after 72 hrs by propidium iodide staining based flow cytometric method (reference value: 56.77%); type: functional
Method in brief: (§2)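 HepG2 cells were seeded and grown 24 h at 37 °C, 5% CO2. They were then exposed to 0, 0.5, 1 or 2 μM for 72 h, fixed in 70% ethanol at 4 °C for 12 h, and stained with RNase A plus propidium iodide for 30 min. DNA content was measured by flow cytometry to give the cell-cycle phase distribution.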

[10] = system: H22; test: Antitumor activity against […] H22 cells xenografted in ICR mouse assessed as tumor growth inhibition at 15 mg/kg, iv administered once daily for 21 days measured post last dose relative to control; type: functional; conditions: 504 h, read-out: TGI
[11] = system: HepG2; test: Induction of apoptosis in human HepG2 cells assessed as early apoptotic cells at 0.5 uM after 72 hrs by Annexin V-APC/7-AAD staining based flow cytometric method (reference value: 2.06%); type: functional
[12] = system: HepG2; test: Cytotoxicity against human HepG2 cells at 2 uM after 72 hrs by MTT assay; type: functional, cell-based
Method in brief: (§3)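 HepG2 cells were pretreated for 2 h with graded concentrations of carboxy-PTIO (an NO scavenger), or left unpretreated. They were then exposed to 2 μM compound for 72 h, and growth was assessed by MTT. Mean ± SD, n=3.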

[13] = system: HepG2; test: Cell cycle arrest in human HepG2 cells assessed as accumulation at G1 phase at 0.5 uM after 72 hrs by propidium iodide staining based flow cytometric method (reference value: 56.77%); type: functional; method in brief: as §2
[14] = system: HepG2; test: Disruption of mitochondrial membrane potential in human HepG2 cells assessed as collapse of the mitochondrial membrane potential at 1 uM after 72 hrs by JC1 staining based flow cytometric method (reference value: 3.05%); type: functional
Method in brief: (§4)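 HepG2 cells were exposed to 0, 0.5, 1 or 2 μM for 72 h, washed in PBS, and resuspended in JC-1 incubation buffer at 37 °C for 15 min. The fractions of cells with healthy or collapsed mitochondrial membrane potential were determined by flow cytometry.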

[15] = system: HepG2; test: Induction of apoptosis in human HepG2 cells assessed as live cells at 1 uM after 72 hrs by Annexin V-APC/7-AAD staining based flow cytometric method (reference value: 94.99%); type: functional
[16] = system: Mus musculus; test: Toxicity in ICR mouse xenografted with […] cells assessed as body weight at 15 mg/kg, iv administered once daily for 21 days measured post last dose (reference value: 26 +/- 0.6 g); type: organism-based; conditions: in vivo, 504 h
[17] = system: HepG2; test: Induction of apoptosis in human HepG2 cells assessed as late apoptotic cells at 1 uM after 72 hrs by Annexin V-APC/7-AAD staining based flow cytometric method (reference value: 0.51%); type: functional
[18] = system: HepG2; test: Induction of apoptosis in human HepG2 cells assessed as early apoptotic cells at 1 uM after 72 hrs by Annexin V-APC/7-AAD staining based flow cytometric method (reference value: 2.06%); type: functional
[19] = system: HepG2; test: Induction of apoptosis in human HepG2 cells assessed as live cells at 0.5 uM after 72 hrs by Annexin V-APC/7-AAD staining based flow cytometric method (reference value: 94.99%); type: functional
[20] = system: HepG2; test: Induction of apoptosis in human HepG2 cells assessed as live cells at 2 uM after 72 hrs by Annexin V-APC/7-AAD staining based flow cytometric method (reference value: 94.99%); type: functional
[21] = system: H22; test: Antitumor activity against […] H22 cells xenografted in ICR mouse assessed as tumor growth inhibition at 30 mg/kg, iv administered once daily for 21 days measured post last dose relative to control; type: functional; conditions: 504 h, read-out: TGI
[22] = system: HepG2; test: Cytotoxicity against human HepG2 cells at 2 uM after 72 hrs in presence of NO scavenger PTIO by MTT assay; type: functional, cell-based; method in brief: as §3
[23] = system: HepG2; test: Cell cycle arrest in human HepG2 cells assessed as accumulation at G2 phase at 1 uM after 72 hrs by propidium iodide staining based flow cytometric method (reference value: 17.45%); type: functional; method in brief: as §2
[24] = system: HepG2; test: Cell cycle arrest in human HepG2 cells assessed as accumulation at G2 phase at 2 uM after 72 hrs by propidium iodide staining based flow cytometric method (reference value: 17.45%); type: functional; method in brief: as §2
[25] = system: H22; test: Antitumor activity against […] H22 cells xenografted in ICR mouse assessed as tumor weight at 30 mg/kg, iv administered once daily for 21 days measured post last dose (reference value: 4.38 +/- 0.16 g); type: functional
[26] = system: HepG2; test: Disruption of mitochondrial membrane potential in human HepG2 cells assessed as intact mitochondrial membrane at 2 uM after 72 hrs by JC1 staining based flow cytometric method (reference value: 96.94%); type: functional; method in brief: as §4
[27] = system: HepG2; test: Cell cycle arrest in human HepG2 cells assessed as accumulation at S phase at 2 uM after 72 hrs by propidium iodide staining based flow cytometric method (reference value: 25.78%); type: functional; method in brief: as §2
[28] = system: HepG2; test: Cell cycle arrest in human HepG2 cells assessed as accumulation at S phase at 0.5 uM after 72 hrs by propidium iodide staining based flow cytometric method (reference value: 25.78%); type: functional; method in brief: as §2
[29] = system: HepG2; test: Induction of apoptosis in human HepG2 cells assessed as late apoptotic cells at 0.5 uM after 72 hrs by Annexin V-APC/7-AAD staining based flow cytometric method (reference value: 0.51%); type: functional
[30] = system: HepG2; test: Induction of apoptosis in human HepG2 cells assessed as necrotic cells at 0.5 uM after 72 hrs by Annexin V-APC/7-AAD staining based flow cytometric method (reference value: 2.44%); type: functional
[31] = system: HepG2; test: Disruption of mitochondrial membrane potential in human HepG2 cells assessed as collapse of the mitochondrial membrane potential at 0.5 uM after 72 hrs by JC1 staining based flow cytometric method (reference value: 3.05%); type: functional; method in brief: as §4
[32] = system: HepG2; test: Induction of apoptosis in human HepG2 cells assessed as late apoptotic cells at 2 uM after 72 hrs by Annexin V-APC/7-AAD staining based flow cytometric method (reference value: 0.51%); type: functional
[33] = system: HepG2; test: Disruption of mitochondrial membrane potential in human HepG2 cells assessed as intact mitochondrial membrane at 0.5 uM after 72 hrs by JC1 staining based flow cytometric method (reference value: 96.94%); type: functional; method in brief: as §4
[34] = system: HepG2; test: Cell cycle arrest in human HepG2 cells assessed as accumulation at G2 phase at 0.5 uM after 72 hrs by propidium iodide staining based flow cytometric method (reference value: 17.45%); type: functional; method in brief: as §2
[35] = system: Mus musculus; test: Toxicity in ICR mouse xenografted with […] cells assessed as body weight at 30 mg/kg, iv administered once daily for 21 days measured post last dose (reference value: 26 +/- 0.6 g); type: organism-based; conditions: in vivo, 504 h
[36] = system: HepG2; test: Cell cycle arrest in human HepG2 cells assessed as accumulation at G1 phase at 1 uM after 72 hrs by propidium iodide staining based flow cytometric method (reference value: 56.77%); type: functional; method in brief: as §2
[37] = system: HepG2; test: Disruption of mitochondrial membrane potential in human HepG2 cells assessed as collapse of the mitochondrial membrane potential at 2 uM after 72 hrs by JC1 staining based flow cytometric method (reference value: 3.05%); type: functional; method in brief: as §4
[38] = system: H22; test: Antitumor activity against […] H22 cells xenografted in ICR mouse assessed as tumor weight at 15 mg/kg, iv administered once daily for 21 days measured post last dose (reference value: 4.38 +/- 0.16 g); type: functional
[39] = system: HepG2; test: Induction of apoptosis in human HepG2 cells assessed as necrotic cells at 1 uM after 72 hrs by Annexin V-APC/7-AAD staining based flow cytometric method (reference value: 2.44%); type: functional
[40] = system: HepG2; test: Disruption of mitochondrial membrane potential in human HepG2 cells assessed as intact mitochondrial membrane at 1 uM after 72 hrs by JC1 staining based flow cytometric method (reference value: 96.94%); type: functional; method in brief: as §4
[41] = system: HepG2; test: Induction of apoptosis in human HepG2 cells after 72 hrs by Annexin V-APC/7-AAD staining based flow cytometric method; type: functional, cell-based
[42] = system: HepG2; test: Cell cycle arrest in human HepG2 cells assessed as accumulation at S phase at 1 uM after 72 hrs by propidium iodide staining based flow cytometric method (reference value: 25.78%); type: functional; method in brief: as §2

## COc1ccc2cc3[n+](cc2c1OCCCCCO[N+](=O)[O-])CCc1cc2c(cc1-3)OCO2
[1]
  IC50: 12.4 µM

## COc1cc2c(cc1OC)-c1c(Br)c3ccc(OC)c(OCCCCCCCCCCCCO[N+](=O)[O-])c3c[n+]1CC2
[1]
  IC50: 1.98 µM

## COc1ccc2cc3[n+](cc2c1OCCCCCCCCO[N+](=O)[O-])CCc1cc2c(cc1-3)OCO2
[2]
  IC50: 1.58 µM
[3]
  IC50: 33.8 µM
[4]
  IC50: 1.42 µM
[5]
  IC50: 2.82 µM
[1]
  IC50: 2.47 µM
[6]
  Activity: Active

## COc1ccc2cc3[n+](cc2c1OCCCO[N+](=O)[O-])CCc1cc2c(cc1-3)OCO2
[1]
  IC50: 22 µM

## COc1ccc2c(Br)c3[n+](cc2c1OCCCCCCCCO[N+](=O)[O-])CCc1cc2c(cc1-3)OCO2
[1]
  IC50: 4.14 µM
[6]
  Activity: Active

## COc1cc2c(cc1OC)-c1cc3ccc(OC)c(OCCCCCCCCCCCCO[N+](=O)[O-])c3c[n+]1CC2
[1]
  IC50: 2.55 µM

## COc1ccc2cc3[n+](cc2c1OCCCCCCCCCCCCO[N+](=O)[O-])CCc1cc2c(cc1-3)OCO2
[1]
  IC50: 2.52 µM
[6]
  Activity: Active

## COc1cc2c(cc1OC)-c1c(Br)c3ccc(OC)c(OCCCCCCCCCCO[N+](=O)[O-])c3c[n+]1CC2
[1]
  IC50: 3.01 µM

## COc1ccc2cc3[n+](cc2c1OCCO[N+](=O)[O-])CCc1cc2c(cc1-3)OCO2
[1]
  IC50: 25.2 µM

## COc1cc2c(cc1OC)-c1c(Br)c3ccc(OC)c(OCCCCCCCCO[N+](=O)[O-])c3c[n+]1CC2.[Br-]
[7]
  Activity: 4.43%
[8]
  Activity: 41.13%
[9]
  Activity: 34.32%
[10]
  inhibition in vivo at 15 mg/kg: 45.9%
[11]
  Activity: 11.02%
[12]
  Activity: Active
[2]
  IC50: 2.29 µM
[13]
  Activity: 51.14%
[3]
  IC50: 28.9 µM
[4]
  IC50: 1.26 µM
[14]
  Activity: 25.5%
[15]
  Activity: 63.61%
[16]
  Activity: 25.4 g
[17]
  Activity: 9.11%
[18]
  Activity: 22.97%
[19]
  Activity: 85.1%
[20]
  Activity: 44.44%
[21]
  inhibition in vivo at 30 mg/kg: 62.5%
[22]
  Activity: inactive
[5]
  IC50: 1.21 µM
[23]
  Activity: 29.57%
[24]
  Activity: 41.45%
[25]
  Activity: 1.64 g
[26]
  Activity: 59.5%
[27]
  Activity: 24.23%
[28]
  Activity: 25.49%
[29]
  Activity: 2.39%
[30]
  Activity: 1.49%
[31]
  Activity: 12.1%
[32]
  Activity: 10.01%
[33]
  Activity: 87.9%
[34]
  Activity: 23.38%
[35]
  Activity: 25.2 g
[36]
  Activity: 47.33%
[37]
  Activity: 40.5%
[1]
  IC50: 1.36 µM
[38]
  Activity: 2.37 g
[39]
  Activity: 4.32%
[6]
  Activity: Active
[40]
  Activity: 74.5%
[41]
  Activity: Dose-dependent effect
[42]
  Activity: 23.1%

## COc1ccc2cc3[n+](cc2c1OCCCCCCO[N+](=O)[O-])CCc1cc2c(cc1-3)OCO2
[1]
  IC50: 8.51 µM
